Laboratory results: ChEMBL document CHEMBL5724801, “EUbOPEN Chemogenomics Library - Multiplex” (2024)
Values joined by “and” are separate entries in the source; they are usually repeats but may differ in a detail not shown here. Equal values may be shown once.

tested on: HEK-293T; experiment: Multiplex assay against HEK293T; type: toxicity, cell-based; settings: human, 12 h, 1 µM, compound concentration 1 uM
Outline: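 Compound was added to live cells that had been stained at seeding with Hoechst33342, BioTracker Green Microtubule Cytoskeleton Dye, MitoTracker Red and Annexin V Alexa Fluor 680, and imaging followed on a CQ1 microscope at 37°C and 5% CO2. CellPathfinder machine-learning gating divided cells into Hoechst high-intensity objects or normal cells, normal cells into healthy, pyknosed or fragmented nuclei, and pyknosed cells into mitotic or apoptotic. Tubulin, mitochondrial-mass and membrane-permeability phenotypes are per cents of healthy-nucleus cells.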

SMILES	Population Apoptotic (%)	Population Fragmented Nuclei (%)	Population Healthy Nuclei (%)	Population Hoechst High Intensity Objects (%)	Population Membrane Permeable-Phenotype (%)	Population Mitochondria Different-Phenotype (%)	Population Mitotic Cells (%)	Population Normal (%)	Population Pyknosed Nuclei (%)	Population Tubulin-Different-Phenotype (%)
COc1c(C)cc(NC(=O)c2nn(Cc3ccc(F)cc3)c3c2CN(C(=O)c2ccc[nH]2)C[C@]3(C)C(N)=O)cc1C	42% and 38%	6% and 7%	79% and 75%	7% and 5%	0%	51% and 58%	57% and 61%	92% and 94%	13% and 17%	36% and 29%
COc1cc2ncnc(Nc3ccc(Oc4ccccc4)cc3C)c2cc1OC.Cl	9.24% and 8.93%	2.79% and 1.37%	50.51% and 21.92%	0%	1.51% and 0%	24.62% and 9.38%	90.76% and 91.07%	100%	46.7% and 76.71%	6.53% and 18.75%
CSc1nc(NC2CCCC2)c([N+](=O)[O-])c(NC2CCCC2)n1 [GS-39783]	45% and 40%	11% and 3%	74% and 85%	8% and 4%	0%	41% and 68%	54% and 59%	91% and 95%	14% and 11%	30% and 27%
Cl.NCCc1ccc(O)c(O)c1 [DOPAMINE HYDROCHLORIDE]	31% and 54%	6% and 7%	77% and 78%	10% and 6%	0%	54% and 58%	68% and 46%	89% and 93%	16% and 14%	36% and 18%

same assay, conditions: human, 12 h, 1 µM, compound concentration 1 uM

SMILES	Total Cell Count
COc1c(C)cc(NC(=O)c2nn(Cc3ccc(F)cc3)c3c2CN(C(=O)c2ccc[nH]2)C[C@]3(C)C(N)=O)cc1C	426 and 304
COc1cc2ncnc(Nc3ccc(Oc4ccccc4)cc3C)c2cc1OC.Cl	394 and 146
CSc1nc(NC2CCCC2)c([N+](=O)[O-])c(NC2CCCC2)n1 [GS-39783]	346 and 301
Cl.NCCc1ccc(O)c(O)c1 [DOPAMINE HYDROCHLORIDE]	324 and 372

same assay, conditions: human, 12 h, 10 µM, compound concentration 10 uM

SMILES	Population Apoptotic (%)	Population Fragmented Nuclei (%)	Population Healthy Nuclei (%)	Population Hoechst High Intensity Objects (%)	Population Membrane Permeable-Phenotype (%)	Population Mitochondria Different-Phenotype (%)	Population Mitotic Cells (%)	Population Normal (%)	Population Pyknosed Nuclei (%)	Population Tubulin-Different-Phenotype (%)
COc1c(C)cc(NC(=O)c2nn(Cc3ccc(F)cc3)c3c2CN(C(=O)c2ccc[nH]2)C[C@]3(C)C(N)=O)cc1C	67% and 59%	4% and 6%	77% and 71%	13%	0%	90% and 95%	32% and 40%	86%	17% and 21%	62% and 63%
COc1cc2ncnc(Nc3ccc(Oc4ccccc4)cc3C)c2cc1OC.Cl	10.53% and 18.75%	1.92% and 2.05%	–	0%	0.6% and 0%	17.86% and 20%	89.47% and 81.25%	100%	52.05% and 87.67%	–
CSc1nc(NC2CCCC2)c([N+](=O)[O-])c(NC2CCCC2)n1 [GS-39783]	29% and 40%	6% and 5%	81% and 84%	6% and 5%	0%	50% and 68%	70% and 60%	93% and 94%	12% and 10%	40% and 29%
Cl.NCCc1ccc(O)c(O)c1 [DOPAMINE HYDROCHLORIDE]	46% and 37%	5%	77% and 83%	6% and 5%	0%	57% and 51%	53% and 62%	93% and 94%	17% and 11%	43% and 23%

same assay, conditions: human, 12 h, 10 µM, compound concentration 10 uM

SMILES	Total Cell Count
COc1c(C)cc(NC(=O)c2nn(Cc3ccc(F)cc3)c3c2CN(C(=O)c2ccc[nH]2)C[C@]3(C)C(N)=O)cc1C	383 and 285
COc1cc2ncnc(Nc3ccc(Oc4ccccc4)cc3C)c2cc1OC.Cl	365 and 146
CSc1nc(NC2CCCC2)c([N+](=O)[O-])c(NC2CCCC2)n1 [GS-39783]	449 and 406
Cl.NCCc1ccc(O)c(O)c1 [DOPAMINE HYDROCHLORIDE]	344 and 413

same assay, conditions: human, 24 h, 1 µM, compound concentration 1 uM

SMILES	Population Apoptotic (%)	Population Fragmented Nuclei (%)	Population Healthy Nuclei (%)	Population Hoechst High Intensity Objects (%)	Population Membrane Permeable-Phenotype (%)	Population Mitochondria Different-Phenotype (%)	Population Mitotic Cells (%)	Population Normal (%)	Population Pyknosed Nuclei (%)	Population Tubulin-Different-Phenotype (%)
COc1c(C)cc(NC(=O)c2nn(Cc3ccc(F)cc3)c3c2CN(C(=O)c2ccc[nH]2)C[C@]3(C)C(N)=O)cc1C	21% and 51%	7% and 5%	80% and 86%	4%	0%	30% and 43%	78% and 48%	95%	12% and 7%	24% and 16%
COc1cc2ncnc(Nc3ccc(Oc4ccccc4)cc3C)c2cc1OC.Cl	18.7% and 16.84%	0.78% and 1.86%	80.12% and 39.13%	0%	2.13% and 1.59%	8.53% and 7.94%	81.3% and 83.16%	100%	–	10.85% and 3.17%
CSc1nc(NC2CCCC2)c([N+](=O)[O-])c(NC2CCCC2)n1 [GS-39783]	30% and 38%	12% and 7%	76% and 84%	7% and 8%	0%	25% and 51%	69% and 61%	92% and 91%	11% and 7%	19%
Cl.NCCc1ccc(O)c(O)c1 [DOPAMINE HYDROCHLORIDE]	44% and 20%	9% and 8%	76% and 85%	4% and 5%	1% and 0%	40% and 46%	55% and 79%	95% and 94%	13% and 5%	19% and 11%

same assay, conditions: human, 24 h, 1 µM, compound concentration 1 uM

SMILES	Total Cell Count
COc1c(C)cc(NC(=O)c2nn(Cc3ccc(F)cc3)c3c2CN(C(=O)c2ccc[nH]2)C[C@]3(C)C(N)=O)cc1C	574 and 422
CSc1nc(NC2CCCC2)c([N+](=O)[O-])c(NC2CCCC2)n1 [GS-39783]	492 and 360
Cl.NCCc1ccc(O)c(O)c1 [DOPAMINE HYDROCHLORIDE]	451 and 478

same assay, conditions: human, 24 h, 10 µM, compound concentration 10 uM

SMILES	Population Apoptotic (%)	Population Fragmented Nuclei (%)	Population Healthy Nuclei (%)	Population Hoechst High Intensity Objects (%)	Population Membrane Permeable-Phenotype (%)	Population Mitochondria Different-Phenotype (%)	Population Mitotic Cells (%)	Population Normal (%)	Population Pyknosed Nuclei (%)	Population Tubulin-Different-Phenotype (%)
COc1c(C)cc(NC(=O)c2nn(Cc3ccc(F)cc3)c3c2CN(C(=O)c2ccc[nH]2)C[C@]3(C)C(N)=O)cc1C	53% and 67%	6% and 5%	73% and 74%	11% and 15%	0%	91% and 92%	46% and 32%	88% and 84%	19%	61% and 56%
COc1cc2ncnc(Nc3ccc(Oc4ccccc4)cc3C)c2cc1OC.Cl	30.37% and 35.11%	2.24% and 2.6%	–	0.22% and 0%	0.66% and 0%	13.58% and 21.05%	69.63% and 64.89%	99.78% and 100%	30.2% and 85.06%	–
CSc1nc(NC2CCCC2)c([N+](=O)[O-])c(NC2CCCC2)n1 [GS-39783]	27% and 37%	11% and 8%	78% and 83%	5% and 6%	1% and 0%	30% and 52%	72% and 62%	94% and 93%	10% and 7%	30% and 28%
Cl.NCCc1ccc(O)c(O)c1 [DOPAMINE HYDROCHLORIDE]	39% and 38%	7% and 9%	79% and 83%	5%	0%	36% and 40%	60% and 61%	94%	12% and 7%	23% and 15%

same assay, conditions: human, 24 h, 10 µM, compound concentration 10 uM

SMILES	Total Cell Count
COc1c(C)cc(NC(=O)c2nn(Cc3ccc(F)cc3)c3c2CN(C(=O)c2ccc[nH]2)C[C@]3(C)C(N)=O)cc1C	403 and 313
COc1cc2ncnc(Nc3ccc(Oc4ccccc4)cc3C)c2cc1OC.Cl	448 and 154
CSc1nc(NC2CCCC2)c([N+](=O)[O-])c(NC2CCCC2)n1 [GS-39783]	553 and 474
Cl.NCCc1ccc(O)c(O)c1 [DOPAMINE HYDROCHLORIDE]	393 and 533

same assay, conditions: human, 48 h, 1 µM, compound concentration 1 uM

SMILES	Population Apoptotic (%)	Population Fragmented Nuclei (%)	Population Healthy Nuclei (%)	Population Hoechst High Intensity Objects (%)	Population Membrane Permeable-Phenotype (%)	Population Mitochondria Different-Phenotype (%)	Population Mitotic Cells (%)	Population Normal (%)	Population Pyknosed Nuclei (%)	Population Tubulin-Different-Phenotype (%)
COc1c(C)cc(NC(=O)c2nn(Cc3ccc(F)cc3)c3c2CN(C(=O)c2ccc[nH]2)C[C@]3(C)C(N)=O)cc1C	21% and 39%	11% and 12%	81%	2% and 3%	1%	25% and 28%	78% and 60%	97% and 96%	6%	18% and 9%
COc1cc2ncnc(Nc3ccc(Oc4ccccc4)cc3C)c2cc1OC.Cl	–	2.53% and 2.04%	85.42% and 68.88%	0.14% and 0%	4.9% and 2.96%	14.29% and 17.78%	92.22% and 73.68%	99.86% and 100%	12.06% and 29.08%	–
CSc1nc(NC2CCCC2)c([N+](=O)[O-])c(NC2CCCC2)n1 [GS-39783]	35% and 30%	15% and 13%	74% and 77%	3% and 6%	1% and 0%	22% and 32%	64% and 69%	96% and 93%	9% and 8%	22% and 24%
Cl.NCCc1ccc(O)c(O)c1 [DOPAMINE HYDROCHLORIDE]	19% and 23%	14% and 10%	78% and 81%	4%	1% and 0%	23% and 20%	80% and 76%	95%	7%	14% and 7%

same assay, conditions: human, 48 h, 1 µM, compound concentration 1 uM

SMILES	Total Cell Count
COc1c(C)cc(NC(=O)c2nn(Cc3ccc(F)cc3)c3c2CN(C(=O)c2ccc[nH]2)C[C@]3(C)C(N)=O)cc1C	920 and 652
CSc1nc(NC2CCCC2)c([N+](=O)[O-])c(NC2CCCC2)n1 [GS-39783]	775 and 505
Cl.NCCc1ccc(O)c(O)c1 [DOPAMINE HYDROCHLORIDE]	785 and 638

same assay, conditions: human, 48 h, 10 µM, compound concentration 10 uM

SMILES	Population Apoptotic (%)	Population Fragmented Nuclei (%)	Population Healthy Nuclei (%)	Population Hoechst High Intensity Objects (%)	Population Membrane Permeable-Phenotype (%)	Population Mitochondria Different-Phenotype (%)	Population Mitotic Cells (%)	Population Normal (%)	Population Pyknosed Nuclei (%)	Population Tubulin-Different-Phenotype (%)
COc1c(C)cc(NC(=O)c2nn(Cc3ccc(F)cc3)c3c2CN(C(=O)c2ccc[nH]2)C[C@]3(C)C(N)=O)cc1C	60% and 80%	8% and 9%	76% and 81%	14% and 10%	0%	93% and 90%	39% and 19%	85% and 89%	15% and 9%	66% and 59%
COc1cc2ncnc(Nc3ccc(Oc4ccccc4)cc3C)c2cc1OC.Cl	20.37% and 26.73%	1.69% and 2.03%	77.27% and 46.7%	0%	2.35% and 1.09%	53.61% and 47.83%	79.63% and 73.27%	100%	21.04% and 51.27%	–
CSc1nc(NC2CCCC2)c([N+](=O)[O-])c(NC2CCCC2)n1 [GS-39783]	17% and 30%	14% and 13%	78% and 77%	3% and 5%	1% and 0%	27% and 35%	82% and 69%	96% and 94%	7% and 8%	21%
Cl.NCCc1ccc(O)c(O)c1 [DOPAMINE HYDROCHLORIDE]	30% and 17%	14% and 12%	79% and 83%	3% and 1%	0%	24% and 17%	70% and 82%	96% and 98%	6% and 4%	13% and 7%

same assay, conditions: human, 48 h, 10 µM, compound concentration 10 uM

SMILES	Total Cell Count
COc1c(C)cc(NC(=O)c2nn(Cc3ccc(F)cc3)c3c2CN(C(=O)c2ccc[nH]2)C[C@]3(C)C(N)=O)cc1C	467 and 376
CSc1nc(NC2CCCC2)c([N+](=O)[O-])c(NC2CCCC2)n1 [GS-39783]	856 and 647
Cl.NCCc1ccc(O)c(O)c1 [DOPAMINE HYDROCHLORIDE]	660 and 859
